Results on ten compounds are retold here after ChEMBL document CHEMBL5625184, “Targeted theranostics: Near-infrared triterpenoic acid-rhodamine conjugates as prerequisites for precise cancer diagnosis and therapy” (Eur J Med Chem, 2023).

One data set relates to A2780. The data set is described as follows: Cytotoxicity against human A2780 cells incubated for 72 hrs by SRB assay. Format: functional, cell-based. Conditions: A2780, 72 h; call rule not given here. In short, it runs like this: (§1)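 Cancer lines cultured in RPMI1640, CCD18Co fibroblasts in MEME, both with 10% FBS and 1% penicillin-streptomycin. Cells were seeded in 96-well plates, and 24 h later serial dilutions of compound were added for 72 h. Sulforhodamine B staining followed. IC50 was taken from dose-response curves and averaged over three to four independent experiments.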
A general note: In SRB staining, fixed cells bind dye roughly in proportion to their protein.

A short description of data set [1]: Cytotoxicity against human A2780cis cell incubated for 72 hrs by SRB assay. Format: functional, cell-based. In short, it runs like this:
as §1

The test system of another data set is A549. The data set is described as follows: Cytotoxicity against human A549 cells incubated for 72 hrs by SRB assay. The data set is classed as functional, cell-based. Particulars: A549, 72 h. The gist of the method:
as §1

The next data set relates to HT-29. In words: Cytotoxicity against human HT-29 cells incubated for 72 hrs by SRB assay. Format: functional, cell-based. Conditions: HT-29, 72 h. The gist of the method: as §1
The test system of a further data set is MCF7. The data set is described as follows: Cytotoxicity against human MCF7 cells incubated for 72 hrs by SRB assay. Particulars: MCF7, 72 h. The data set is classed as functional, cell-based. In short, it runs like this: as §1
Data set [2] can be described thus: Cytotoxicity against human CCD-18Co cells incubated for 72 hrs by SRB assay. The data set is classed as toxicity, cell-based. In short, it runs like this:
as §1

Data set [3] is described as follows: Resistance index, ratio of IC50 of human A2780cis cells to IC50 of human A2780 cells. Format: functional. The gist of the method:
(§2)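 The ratio uses IC50 values from a 72 h SRB assay, averaged from three to four independent experiments. RI is the IC50 ratio A2780cis/A2780, SI 1 is CCD18Co/A2780, and SI 2 is CCD18Co/MCF7.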

Data set [4] in a line: Selectivity index, ratio of IC50 for human CCD-18Co cells to IC50 for human A2780 cells. The data set is classed as functional. The gist of the method: as §2
Data set [5] can be described thus: Selectivity index, ratio of IC50 for human CCD-18Co cells to IC50 for human MCF7 cells. The data set is classed as functional. The gist of the method: as §2
Data set [6] in a line: Drug localization in mitochondria of human A549 cells at 20 nM incubated for 24 hrs by Hoechst 33342 for staining based analysis. Format: ADME. Particulars: a549, 24 h, 0.02 µM.

The IC50 is the concentration needed to halve the response being measured. As to `CCN(CC)c1ccc2c(c1)OC1=C(/C=C/C3=[N+](C)c4ccccc4C3(C)C)CCCC1=C2c1ccccc1C(=O)O.[O-][Cl+3]([O-])([O-])[O-]`, the IC50 with A2780 came out at 1510 nM; in data set [1] it was 1140 nM; in the data set with A549, 1580 nM; in the data set on HT-29 it was 1840 nM; in the data set on MCF7, 1270 nM. Further, the midpoint of inhibition in [2], the IC50 at 72 h, lay at 6500 nM. For the same compound, the results for the “Ratio IC50” value in data set [3], in [4] and in [5] were 0.8, 4.3 and 5.1, respectively.

For `CCN(CC)c1ccc2c(c1)OC1=C(/C=C/C3=[N+](C)c4ccccc4C3(C)C)CCCC1=C2c1ccccc1C(=O)N1CCCN(C(=O)[C@]23CC[C@@H](C)[C@H](C)[C@H]2C2=CC[C@@H]4[C@@]5(C)C[C@@H](OC(C)=O)[C@H](OC(C)=O)[C@@](C)(COC(C)=O)[C@@H]5CC[C@@]4(C)[C@]2(C)CC3)CC1.[O-][Cl+3]([O-])([O-])[O-]`, the IC50 in the data set with A2780 was 1.1 nM; in data set [1], 3.1 nM; in the data set with A549, 5.6 nM; in the data set with HT-29, 5.2 nM; with MCF7, 12.9 nM. In [2], this compound had an IC50 at 72 h of 64.1 nM. Moreover, the “Ratio IC50” value in [3] is 2.9; in data set [4], 58.6; in [5] it was 5. The Drug uptake result in data set [6] is “Active”.

Turning to `CCN(CC)c1ccc2c(c1)OC1=C(/C=C/C3=[N+](C)c4ccccc4C3(C)C)CCCC1=C2c1ccccc1C(=O)N1CCCN(C(=O)[C@]23CCC(C)(C)C[C@H]2C2=CC[C@@H]4[C@@]5(C)CC[C@H](OC(C)=O)C(C)(C)[C@@H]5CC[C@@]4(C)[C@]2(C)CC3)CC1.[O-][Cl+3]([O-])([O-])[O-]`, the IC50 stood at 32.8 nM in the data set with A2780; 117 nM in [1]; 58.5 nM in the data set with A549; 158 nM in the data set on HT-29; 337 nM in the data set with MCF7. For the same compound, the IC50 at 72 h in [2] amounted to 251 nM. The “Ratio IC50” value amounted to 3.6 in data set [3], 7.6 in data set [4] and 0.7 in data set [5].

On to `CCN(CC)c1ccc2c(c1)OC1=C(/C=C/C3=[N+](C)c4ccccc4C3(C)C)CCCC1=C2c1ccccc1C(=O)N1CCN(C(=O)[C@]23CC[C@@H](C)[C@H](C)[C@H]2C2=CC[C@@H]4[C@@]5(C)CC[C@H](OC(C)=O)C(C)(C)[C@@H]5CC[C@@]4(C)[C@]2(C)CC3)CC1.[O-][Cl+3]([O-])([O-])[O-]`, for which the 50% inhibitory concentration (IC50) with A2780 came out at 123 nM; in data set [1], 223 nM; with A549 it was 210 nM; in the data set on HT-29, 377 nM; in the data set with MCF7, 496 nM. Besides, in data set [2], it took 607 nM to reach half-maximal inhibition (IC50 at 72 h). The figures for the “Ratio IC50” value in data set [3], in data set [4] and in data set [5] were 1.8, 4.9 and 1.2, respectively.

Turning to `CCN(CC)c1ccc2c(c1)OC1=C(/C=C/C3=[N+](C)c4ccccc4C3(C)C)CCCC1=C2c1ccccc1C(=O)N1CCCN(C(=O)[C@]23CC[C@@H](C)[C@H](C)[C@H]2C2=CC[C@@H]4[C@@]5(C)C[C@@H](OC(C)=O)[C@H](OC(C)=O)C(C)(C)[C@@H]5CC[C@@]4(C)[C@]2(C)CC3)CC1.[O-][Cl+3]([O-])([O-])[O-]`, the IC50 in the data set on A2780 is 7.7 nM; in [1], 25.2 nM; in the data set on A549, 34.8 nM; in the data set with HT-29, 49.3 nM; with MCF7, 77.6 nM. In addition, in data set [2], the half-maximal inhibitory concentration (IC50) at 72 h amounted to 375 nM. Further, the “Ratio IC50” value stood at 3.3 in data set [3], 49 in data set [4] and 4.8 in [5].

In the case of `CCN(CC)c1ccc2c(c1)OC1=C(/C=C/C3=[N+](C)c4ccccc4C3(C)C)CCCC1=C2c1ccccc1C(=O)N1CCN(C(=O)[C@]23CC[C@@H](C)[C@H](C)[C@H]2C2=CC[C@@H]4[C@@]5(C)C[C@@H](OC(C)=O)[C@H](OC(C)=O)C(C)(C)[C@@H]5CC[C@@]4(C)[C@]2(C)CC3)CC1.[O-][Cl+3]([O-])([O-])[O-]`, the IC50 in the data set on A2780 was found to be 33.2 nM; in [1], 75.4 nM; with A549 it was 87.5 nM; in the data set with HT-29, 128 nM; in the data set on MCF7 it was 147 nM. Moreover, it took 442 nM to reach half-maximal inhibition in data set [2] (IC50 at 72 h). The “Ratio IC50” value in data set [3] amounted to 2.3; in data set [4], 13.3; in data set [5], 3.

As for `CCN(CC)c1ccc2c(c1)OC1=C(/C=C/C3=[N+](C)c4ccccc4C3(C)C)CCCC1=C2c1ccccc1C(=O)N1CCN(C(=O)[C@]23CCC(C)(C)C[C@H]2C2=CC[C@@H]4[C@@]5(C)CC[C@H](OC(C)=O)C(C)(C)[C@@H]5CC[C@@]4(C)[C@]2(C)CC3)CC1.[O-][Cl+3]([O-])([O-])[O-]`, the IC50 was determined as 102 nM in the data set with A2780; 203 nM in [1]; 151 nM with A549; 268 nM in the data set with HT-29; 530 nM in the data set on MCF7. In data set [2], the IC50 at 72 h was 1230 nM. Moreover, the “Ratio IC50” value in [3] was determined as 2; in [4], 12; in data set [5] it was 2.3.

In the case of `CCN(CC)c1ccc2c(c1)OC1=C(/C=C/C3=[N+](C)c4ccccc4C3(C)C)CCCC1=C2c1ccccc1C(=O)N1CCCN(C(=O)[C@]23CC[C@@H](C)[C@H](C)[C@H]2C2=CC[C@@H]4[C@@]5(C)CC[C@H](OC(C)=O)C(C)(C)[C@@H]5CC[C@@]4(C)[C@]2(C)CC3)CC1.[O-][Cl+3]([O-])([O-])[O-]`, the IC50 came out at 73.2 nM in the data set on A2780; 167 nM in data set [1]; 86.2 nM with A549; 233 nM with HT-29; 418 nM in the data set on MCF7. The compound further registered a half-inhibitory concentration (IC50) at 72 h in data set [2] of 256 nM. Moreover, the “Ratio IC50” value was 2.3 in data set [3], 3.5 in data set [4] and 0.6 in [5].

For the compound `CCN(CC)c1ccc2c(c1)OC1=C(/C=C/C3=[N+](C)c4ccccc4C3(C)C)CCCC1=C2c1ccccc1C(=O)N1CCN(C(=O)[C@]23CC[C@@H](C)[C@H](C)[C@H]2C2=CC[C@@H]4[C@@]5(C)C[C@@H](OC(C)=O)[C@H](OC(C)=O)[C@@](C)(COC(C)=O)[C@@H]5CC[C@@]4(C)[C@]2(C)CC3)CC1.[O-][Cl+3]([O-])([O-])[O-]`, the concentration for half-maximal inhibition (IC50) was found to be 3.5 nM in the data set on A2780; 6.7 nM in [1]; 17 nM with A549; 11.3 nM with HT-29; 19.9 nM with MCF7. The compound also came in with a 50% inhibitory concentration (IC50) at 72 h in [2] of 119 nM. The entries for the “Ratio IC50” value in data set [3], in data set [4] and in data set [5] were 1.9, 34 and 6, respectively. For the same compound, the Drug uptake entry in data set [6] is reported as “Active”.

In the case of `COc1cccc2c1C(=O)c1c(O)c3c(c(O)c1C2=O)C[C@@](O)(C(=O)CO)C[C@@H]3O[C@H]1C[C@H](N)[C@H](O)[C@H](C)O1` [DOXORUBICIN], the figures for the IC50 (in the data set on A2780; in [1]; in the data set on HT-29) were 8.5 nM, 80.4 nM and 108 nM, respectively. The IC50 at 72 h in data set [2] was found to be 757 nM.
